Assays:
Assay type in all cases: functional
[1] = tested on: HeLa; assay: Cell cycle arrest in human HeLa cells pretreated with 10 uM Dexamethasone for 1 hr assessed as G2/M phase accumulation at 100 uM after 24 hrs by FACS
Outline: (§1)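 HeLa cells pretreated for 1 h with the listed agent (10 mM GSH ethyl ester, 10 µM dexamethasone, 10 µM pifithrin, 100 µM Boc-Asp(OMe)-fmk or 5 µM cyclosporin A), then given 100 µM compound for 24 h. Cells fixed in PBS-MeOH, stained with PI/RNase and analysed by flow cytometry for DNA content. At least three experiments, one representative shown.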

[2] = tested on: HeLa; assay: Cell cycle arrest in human HeLa cells assessed as G1 phase accumulation at 25 uM after 24 hrs by FACS
Outline: (§2)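 HeLa cells seeded 5 × 10^5 per dish 48 h ahead in DMEM with 10% FCS, then exposed to compound for 24 h (DMSO 0.1% final). Adherent and floating cells pooled, fixed in PBS-MeOH (1:2) at 4 °C for at least 18 h, and stained with PI (50 µg/mL) plus RNase A for 30 min at room temperature. Flow cytometry at 488 nm excitation, doublets gated out; phase percentages taken from DNA histograms.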

[3] = tested on: HeLa; assay: Cell cycle arrest in human HeLa cells assessed as S phase accumulation at 25 uM after 24 hrs by FACS; outline: as §2
[4] = tested on: HeLa; assay: Cell cycle arrest in human HeLa cells assessed as subG1 phase accumulation at 50 uM after 24 hrs by FACS; outline: as §2
[5] = tested on: HeLa; assay: Cell cycle arrest in human HeLa cells assessed as subG1 phase accumulation at 100 uM after 24 hrs by FACS; outline: as §2
[6] = tested on: HeLa; assay: Induction of apoptosis in human HeLa cells assessed as increase in intracellular hydrogen peroxide level at 100 uM after 3 hrs by FACS relative to untreated control
Outline: (§3)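 HeLa cells at 80% confluence were refed and exposed to 100 µM for 1, 3 or 24 h. They were loaded with 10 µM DCFH-DA for 30 min in the dark, trypsinized and resuspended in PBS. DCF fluorescence was measured by flow cytometry and expressed as fold versus untreated cells. At least three experiments.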

[7] = tested on: HeLa; assay: Induction of apoptosis in human HeLa cells assessed as increase in intracellular peroxide level at 100 uM after 24 hrs by FACS relative to untreated control; outline: as §3
[8] = tested on: HeLa; assay: Induction of apoptosis in human HeLa cells assessed as increase in intracellular glutathione-depleted cell population at 25 uM after 24 hrs by FACS
Outline: (§4)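 HeLa cells at 80% confluence got fresh medium and were exposed for 24 h. Adherent and floating cells were pooled, adjusted to (1-2) × 10^6/mL and stained with 25 µM CMF-DA for 30 min at 37 °C. After washing, flow cytometry scored the percentage of GSH-negative cells. At least three experiments.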

[9] = tested on: HeLa; assay: Induction of apoptosis in human HeLa cells assessed as increase in intracellular glutathione-depleted cell population at 50 uM after 24 hrs by FACS; outline: as §4
[10] = tested on: HeLa; assay: Induction of apoptosis in human HeLa cells assessed as number of cells with decreased mitochondrial membrane potential at 100 uM after 6 hrs by measuring rhodamine 123 fluorescence intensity; parameters: scale not given: the % may be the effect or the level left
Outline: (§5)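 Cells in DMEM/10% FCS, medium renewed at 80% confluence, then 100 µM agent (0.1% DMSO final) for 1–24 h. Stained with 5 µM rhodamine 123 for 30 min in the dark, washed, trypsinized and resuspended in PBS; flow cytometry, percentage of cells with weak rhodamine 123 staining (reduced ΔΨm); at least three experiments, representative shown.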

[11] = tested on: HeLa; assay: Induction of apoptosis in human HeLa cells assessed as number of cells with decreased mitochondrial membrane potential at 100 uM after 24 hrs by measuring rhodamine 123 fluorescence intensity; parameters: scale not given: the % may be the effect or the level left; outline: as §5
[12] = tested on: HeLa; assay: Induction of apoptosis in human HeLa cells assessed as increase caspase 3/7 activities at 100 uM after 3 hrs by FACS relative to control
Outline: (§6)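 After 3–24 h exposure at 100 µM, HeLa cells were trypsinized. 1 × 10^6 cells in DMEM were mixed 1:1 with Z-DEVD-R110 substrate reagent and incubated 1 h at 37 °C, then washed. Released R110 read per cell by flow cytometry (ex 488/em 520 nm) and expressed as fold over untreated cells. At least three runs.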

[13] = tested on: HeLa; assay: Induction of apoptosis in human HeLa cells assessed as increase caspase 3/7 activities at 100 uM after 9 hrs by FACS relative to control; outline: as §6
[14] = tested on: HeLa; assay: Induction of apoptosis in human HeLa cells assessed as increase p53 expression at 100 uM after 3 hrs by FACS
Outline: (§7)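 HeLa seeded at 5 × 10^5 cells/dish 48 h before, in DMEM with 10% FCS; medium renewed at 60% confluence, then 100 µM agent (0.1% DMSO final) for 0–24 h. Pooled floating and adherent cells fixed in 1% paraformaldehyde (15 min, 4 °C), permeabilized in 70% EtOH (30 min, 4 °C), then FITC-conjugated mouse anti-p53 mAb (1 h, 37 °C), PI/RNase counterstain; flow cytometry, % p53-positive cells; ≥3 experiments.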

[15] = tested on: HeLa; assay: Induction of apoptosis in human HeLa cells assessed as increase p53 expression at 100 uM after 6 hrs by FACS; outline: as §7
[16] = tested on: HeLa; assay: Induction of apoptosis in human HeLa cells at 100 uM after 24 hrs by TUNEL assay
Outline: (§8)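 HeLa in DMEM/10% FCS, untreated or pretreated 1 h with listed inhibitor, then 100 µM agent (0.1% DMSO final) for 24 h. Pooled cells fixed in 1% paraformaldehyde (30 min, 4 °C), 70% EtOH (30 min, −20 °C); strand breaks labelled with TdT/fluorescein-BrdUTP (1 h, 37 °C), PI/RNase counterstain; flow cytometry, % apoptotic cells; ≥3 experiments.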

[17] = tested on: HeLa; assay: Induction of apoptosis in human HeLa cells pretreated with 100 uM Boc-Asp(OMe)-fmk for 1 hr at 100 uM after 24 hrs by TUNEL assay; outline: as §8
[18] = tested on: HeLa; assay: Induction of apoptosis in human HeLa cells pretreated with 5 uM cyclosporin A for 1 hr at 100 uM after 24 hrs by TUNEL assay; outline: as §8
[19] = tested on: HeLa; assay: Cell cycle arrest in human HeLa cells pretreated with 10 mM glutathione ethyl ester for 1 hr assessed as G1 phase accumulation at 100 uM after 24 hrs by FACS; outline: as §1
[20] = tested on: HeLa; assay: Cell cycle arrest in human HeLa cells pretreated with 10 mM glutathione ethyl ester for 1 hr assessed as S phase accumulation at 100 uM after 24 hrs by FACS; outline: as §1
[21] = tested on: HeLa; assay: Cell cycle arrest in human HeLa cells pretreated with 100 uM Boc-Asp(OMe)-fmk for 1 hr assessed as subG1 phase accumulation at 100 uM after 24 hrs by FACS; outline: as §1
[22] = tested on: HeLa; assay: Cell cycle arrest in human HeLa cells pretreated with 5 uM cyclosporin A for 1 hr assessed as subG1 phase accumulation at 100 uM after 24 hrs by FACS; outline: as §1
[23] = tested on: HeLa; assay: Cell cycle arrest in human HeLa cells pretreated with 10 uM pifithrin-alpha for 1 hr assessed as G1 phase accumulation at 100 uM after 24 hrs by FACS; outline: as §1

## CCCCCCCCCCCCC/C=C(/C(=O)OC)[C@@H](O)C(C)=O [SECOKOTOMOLIDE A]
[1]
  Activity: 12.3%
[2]
  Activity: 55.2%
[3]
  Activity: 18.1%
[4]
  Activity: 61.2%
[5]
  Activity: 75%
[6]
  fold change (FC): 2.9
[7]
  fold change (FC): 3.9
[8]
  Activity: 49%
[9]
  Activity: 92%
[10]
  Activity: 23%
[11]
  Activity: 75.1%
[12]
  fold change (FC): 3.5
[13]
  fold change (FC): 9.9
[14]
  Activity: 0.5%
[15]
  Activity: 3.2%
[16]
  Activity: 72.3%
[17]
  Activity: 39%
[18]
  Activity: 54.5%
[19]
  Activity: 80%
[20]
  Activity: 8.4%
[21]
  Activity: 74.8%
[22]
  Activity: 61.2%
[23]
  Activity: 51.3%
